Reference: ChEMBL document CHEMBL5653631, “A Potent and Selective ULK1 Inhibitor Suppresses Autophagy and Sensitizes Cancer Cells to Nutrient Stress” (iScience, 2018)
Each block holds one compound with its values, some of them ahead of it.

How the values were obtained:
[1] = molecular target: RAC-alpha serine/threonine-protein kinase (Homo sapiens) (UniProt P31749); test: Inhibition of human recombinant AKT1 at 500 nM in presence of ATP by radiometric assay relative to control
Method in brief: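 Panel of 327 recombinant human kinases in radiometric activity assays, each screened in duplicate at a single inhibitor concentration; percent activity remaining relative to vehicle control, percent inhibition taken as 100 minus activity remaining.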

[2] = molecular target: T1, Serine/threonine-protein kinase 17B (Homo sapiens) (UniProt O94768); test: Inhibition of human recombinant DRAK2 at 500 nM in presence of ATP by radiometric assay relative to control
T1 sequence (whole entry): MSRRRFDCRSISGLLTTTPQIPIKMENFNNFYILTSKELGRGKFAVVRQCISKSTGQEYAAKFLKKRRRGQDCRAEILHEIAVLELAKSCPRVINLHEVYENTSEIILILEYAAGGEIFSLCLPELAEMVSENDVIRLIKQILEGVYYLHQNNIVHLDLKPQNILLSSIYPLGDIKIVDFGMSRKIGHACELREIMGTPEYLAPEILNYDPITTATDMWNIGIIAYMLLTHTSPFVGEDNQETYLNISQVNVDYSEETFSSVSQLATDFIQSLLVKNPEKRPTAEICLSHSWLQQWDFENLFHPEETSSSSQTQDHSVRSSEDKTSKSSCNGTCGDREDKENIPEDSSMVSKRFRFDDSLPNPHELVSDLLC

[3] = molecular target: MAP kinase-interacting serine/threonine-protein kinase 2 (Homo sapiens, UniProt Q9HBH9); test: Inhibition of human recombinant MNK2 at 500 nM in presence of ATP by radiometric assay relative to control
[4] = molecular target: T2, Protein kinase C zeta type (Homo sapiens) (UniProt Q05513); test: Inhibition of human recombinant PKCz at 500 nM in presence of ATP by radiometric assay relative to control
T2 sequence (whole entry): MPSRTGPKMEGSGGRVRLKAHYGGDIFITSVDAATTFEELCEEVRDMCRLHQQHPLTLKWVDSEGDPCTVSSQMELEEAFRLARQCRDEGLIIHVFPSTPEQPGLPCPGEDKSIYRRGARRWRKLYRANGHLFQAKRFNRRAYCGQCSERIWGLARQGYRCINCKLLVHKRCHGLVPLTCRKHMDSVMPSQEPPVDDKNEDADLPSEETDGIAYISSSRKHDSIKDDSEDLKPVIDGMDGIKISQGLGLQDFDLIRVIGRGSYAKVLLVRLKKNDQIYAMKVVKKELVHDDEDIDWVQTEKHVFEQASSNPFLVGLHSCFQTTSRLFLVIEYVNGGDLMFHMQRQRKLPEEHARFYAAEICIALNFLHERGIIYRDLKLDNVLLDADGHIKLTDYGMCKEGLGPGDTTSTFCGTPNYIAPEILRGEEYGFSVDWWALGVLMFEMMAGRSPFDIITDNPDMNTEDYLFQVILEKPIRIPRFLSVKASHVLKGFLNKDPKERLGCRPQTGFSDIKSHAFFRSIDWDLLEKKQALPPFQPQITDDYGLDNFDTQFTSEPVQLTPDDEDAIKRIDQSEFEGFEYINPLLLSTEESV

[5] = molecular target: Macrophage-stimulating protein receptor (Homo sapiens) (UniProt Q04912); test: Inhibition of human recombinant RON at 500 nM in presence of ATP by radiometric assay relative to control
[6] = molecular target: Serine/threonine-protein kinase Nek6 (Homo sapiens) (UniProt Q9HC98); test: Inhibition of human recombinant NEK6 at 500 nM related to control ULK1
[7] = molecular target: Dual specificity tyrosine-phosphorylation-regulated kinase 1A (Homo sapiens) (UniProt Q13627); test: Inhibition of human recombinant DYRK1A at 15 nM in presence of ATP by radiometric assay relative to control
[8] = molecular target: T3, Calcium/calmodulin-dependent protein kinase type IV (Homo sapiens) (UniProt Q16566); test: Inhibition of human recombinant CaMK4 at 15 nM related to control ULK1
T3 sequence (whole entry): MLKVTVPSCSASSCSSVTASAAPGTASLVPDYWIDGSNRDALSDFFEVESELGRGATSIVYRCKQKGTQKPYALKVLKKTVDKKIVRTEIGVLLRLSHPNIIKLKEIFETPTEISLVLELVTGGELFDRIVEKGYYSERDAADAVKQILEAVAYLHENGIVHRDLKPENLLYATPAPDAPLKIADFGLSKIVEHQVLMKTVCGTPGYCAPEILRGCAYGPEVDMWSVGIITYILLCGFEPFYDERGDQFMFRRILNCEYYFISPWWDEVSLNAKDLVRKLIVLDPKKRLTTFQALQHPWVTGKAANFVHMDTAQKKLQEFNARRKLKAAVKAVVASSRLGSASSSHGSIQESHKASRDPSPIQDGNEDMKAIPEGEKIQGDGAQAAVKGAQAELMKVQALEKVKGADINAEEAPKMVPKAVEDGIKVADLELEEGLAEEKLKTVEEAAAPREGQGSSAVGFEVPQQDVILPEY

[9] = molecular target: T4, Serine/threonine-protein kinase Nek2 (Homo sapiens) (UniProt P51955); test: Inhibition of human recombinant NEK2 at 15 nM related to control ULK1
T4 sequence (whole entry): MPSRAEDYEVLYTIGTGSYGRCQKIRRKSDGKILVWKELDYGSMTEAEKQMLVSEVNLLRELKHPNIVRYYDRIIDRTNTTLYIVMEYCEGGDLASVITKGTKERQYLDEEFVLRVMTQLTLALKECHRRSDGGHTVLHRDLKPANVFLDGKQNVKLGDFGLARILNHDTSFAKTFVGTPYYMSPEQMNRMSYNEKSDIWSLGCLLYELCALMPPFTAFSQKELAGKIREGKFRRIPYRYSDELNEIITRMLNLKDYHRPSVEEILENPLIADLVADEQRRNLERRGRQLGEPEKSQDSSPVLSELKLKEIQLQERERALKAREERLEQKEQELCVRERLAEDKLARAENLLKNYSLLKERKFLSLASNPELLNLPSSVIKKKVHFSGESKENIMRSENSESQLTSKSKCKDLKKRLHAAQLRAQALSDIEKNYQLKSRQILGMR

[10] = molecular target: Transcription initiation factor TFIID subunit 1-like (Homo sapiens) (UniProt Q8IZX4); test: Inhibition of human recombinant TAF1L at 15 nM related to control ULK1
[11] = molecular target: 3-phosphoinositide-dependent protein kinase 1 (Homo sapiens) (UniProt O15530); test: Inhibition of human recombinant PDK1 at 15 nM related to control ULK1
[12] = molecular target: Homeodomain-interacting protein kinase 2 (Homo sapiens) (UniProt Q9H2X6); test: Inhibition of human recombinant HIPK2 at 40 nM related to control ULK1
[13] = molecular target: Serine/threonine-protein kinase/endoribonuclease IRE1 (Homo sapiens) (UniProt O75460); test: Inhibition of human recombinant IRE1 at 40 nM related to control ULK1

Chain of Homeodomain-interacting protein kinase 2 (Homo sapiens) (Q9H2X6 whole entry, looked up): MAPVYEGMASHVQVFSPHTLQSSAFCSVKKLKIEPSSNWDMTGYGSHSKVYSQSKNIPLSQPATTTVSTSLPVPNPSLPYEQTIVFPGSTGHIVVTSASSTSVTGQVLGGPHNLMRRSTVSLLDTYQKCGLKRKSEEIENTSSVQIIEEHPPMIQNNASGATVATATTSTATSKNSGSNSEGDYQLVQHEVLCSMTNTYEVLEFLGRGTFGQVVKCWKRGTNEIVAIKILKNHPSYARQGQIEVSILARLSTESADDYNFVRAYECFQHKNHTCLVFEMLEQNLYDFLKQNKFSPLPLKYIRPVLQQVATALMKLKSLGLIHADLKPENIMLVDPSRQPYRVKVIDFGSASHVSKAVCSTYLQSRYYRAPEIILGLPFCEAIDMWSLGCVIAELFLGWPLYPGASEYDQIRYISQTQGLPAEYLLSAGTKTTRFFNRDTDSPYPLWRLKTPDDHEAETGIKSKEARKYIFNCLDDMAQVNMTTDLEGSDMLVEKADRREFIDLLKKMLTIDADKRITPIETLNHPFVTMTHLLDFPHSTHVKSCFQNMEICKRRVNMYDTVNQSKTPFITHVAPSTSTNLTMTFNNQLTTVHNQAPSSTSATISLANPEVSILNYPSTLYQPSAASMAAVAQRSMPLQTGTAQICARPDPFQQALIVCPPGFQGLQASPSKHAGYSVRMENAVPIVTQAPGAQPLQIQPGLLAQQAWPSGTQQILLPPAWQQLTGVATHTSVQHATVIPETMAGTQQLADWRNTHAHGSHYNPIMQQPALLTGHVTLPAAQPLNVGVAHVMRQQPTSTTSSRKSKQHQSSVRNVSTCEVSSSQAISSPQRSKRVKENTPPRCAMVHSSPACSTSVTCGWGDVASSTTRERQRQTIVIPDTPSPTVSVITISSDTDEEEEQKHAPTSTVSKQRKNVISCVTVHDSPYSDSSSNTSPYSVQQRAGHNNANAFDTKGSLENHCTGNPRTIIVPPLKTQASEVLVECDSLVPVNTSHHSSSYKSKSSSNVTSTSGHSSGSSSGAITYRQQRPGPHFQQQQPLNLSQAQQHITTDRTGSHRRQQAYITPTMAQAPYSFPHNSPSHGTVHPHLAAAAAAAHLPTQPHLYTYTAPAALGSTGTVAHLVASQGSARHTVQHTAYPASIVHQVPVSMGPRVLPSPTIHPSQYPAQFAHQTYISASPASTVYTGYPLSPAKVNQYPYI
Chain of Macrophage-stimulating protein receptor (Homo sapiens) (Q04912 25-304 limits assumed): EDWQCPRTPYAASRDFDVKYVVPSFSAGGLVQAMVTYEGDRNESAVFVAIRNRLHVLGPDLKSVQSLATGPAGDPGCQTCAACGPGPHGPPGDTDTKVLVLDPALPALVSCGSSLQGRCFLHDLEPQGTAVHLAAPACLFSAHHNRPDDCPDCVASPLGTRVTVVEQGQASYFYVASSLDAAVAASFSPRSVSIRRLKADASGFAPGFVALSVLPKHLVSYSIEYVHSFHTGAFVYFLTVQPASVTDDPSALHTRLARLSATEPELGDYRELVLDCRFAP
Chain of Macrophage-stimulating protein receptor (Homo sapiens) (Q04912 310-1400 limits assumed): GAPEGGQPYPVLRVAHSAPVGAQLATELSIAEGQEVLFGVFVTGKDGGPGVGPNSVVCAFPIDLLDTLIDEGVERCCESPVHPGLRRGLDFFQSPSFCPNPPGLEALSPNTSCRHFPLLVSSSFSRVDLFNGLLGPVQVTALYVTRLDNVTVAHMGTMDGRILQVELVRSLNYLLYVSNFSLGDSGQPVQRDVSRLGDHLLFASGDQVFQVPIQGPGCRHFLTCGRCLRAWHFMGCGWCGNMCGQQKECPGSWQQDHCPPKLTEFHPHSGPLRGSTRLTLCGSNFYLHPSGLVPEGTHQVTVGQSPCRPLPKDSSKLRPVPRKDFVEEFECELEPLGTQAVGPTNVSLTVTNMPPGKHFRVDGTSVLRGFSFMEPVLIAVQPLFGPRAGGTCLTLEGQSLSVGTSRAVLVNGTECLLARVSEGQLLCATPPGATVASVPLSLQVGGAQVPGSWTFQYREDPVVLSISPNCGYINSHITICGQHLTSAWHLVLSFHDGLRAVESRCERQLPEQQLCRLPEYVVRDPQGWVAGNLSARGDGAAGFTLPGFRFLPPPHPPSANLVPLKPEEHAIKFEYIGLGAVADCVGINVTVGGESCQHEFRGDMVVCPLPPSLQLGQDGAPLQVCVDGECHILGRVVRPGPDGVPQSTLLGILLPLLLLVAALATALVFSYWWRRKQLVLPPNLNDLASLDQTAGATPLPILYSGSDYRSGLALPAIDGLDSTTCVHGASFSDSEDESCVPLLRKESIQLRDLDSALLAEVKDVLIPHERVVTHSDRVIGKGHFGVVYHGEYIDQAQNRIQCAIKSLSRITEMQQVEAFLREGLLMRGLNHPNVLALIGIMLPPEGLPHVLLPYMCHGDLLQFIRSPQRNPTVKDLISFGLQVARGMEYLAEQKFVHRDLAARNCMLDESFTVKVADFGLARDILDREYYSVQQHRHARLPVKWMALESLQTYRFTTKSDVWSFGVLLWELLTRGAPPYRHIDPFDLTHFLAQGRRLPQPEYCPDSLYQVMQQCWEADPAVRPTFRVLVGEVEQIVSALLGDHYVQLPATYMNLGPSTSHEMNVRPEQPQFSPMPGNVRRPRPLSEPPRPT
Chain of Transcription initiation factor TFIID subunit 1-like (Homo sapiens) (Q8IZX4 whole entry): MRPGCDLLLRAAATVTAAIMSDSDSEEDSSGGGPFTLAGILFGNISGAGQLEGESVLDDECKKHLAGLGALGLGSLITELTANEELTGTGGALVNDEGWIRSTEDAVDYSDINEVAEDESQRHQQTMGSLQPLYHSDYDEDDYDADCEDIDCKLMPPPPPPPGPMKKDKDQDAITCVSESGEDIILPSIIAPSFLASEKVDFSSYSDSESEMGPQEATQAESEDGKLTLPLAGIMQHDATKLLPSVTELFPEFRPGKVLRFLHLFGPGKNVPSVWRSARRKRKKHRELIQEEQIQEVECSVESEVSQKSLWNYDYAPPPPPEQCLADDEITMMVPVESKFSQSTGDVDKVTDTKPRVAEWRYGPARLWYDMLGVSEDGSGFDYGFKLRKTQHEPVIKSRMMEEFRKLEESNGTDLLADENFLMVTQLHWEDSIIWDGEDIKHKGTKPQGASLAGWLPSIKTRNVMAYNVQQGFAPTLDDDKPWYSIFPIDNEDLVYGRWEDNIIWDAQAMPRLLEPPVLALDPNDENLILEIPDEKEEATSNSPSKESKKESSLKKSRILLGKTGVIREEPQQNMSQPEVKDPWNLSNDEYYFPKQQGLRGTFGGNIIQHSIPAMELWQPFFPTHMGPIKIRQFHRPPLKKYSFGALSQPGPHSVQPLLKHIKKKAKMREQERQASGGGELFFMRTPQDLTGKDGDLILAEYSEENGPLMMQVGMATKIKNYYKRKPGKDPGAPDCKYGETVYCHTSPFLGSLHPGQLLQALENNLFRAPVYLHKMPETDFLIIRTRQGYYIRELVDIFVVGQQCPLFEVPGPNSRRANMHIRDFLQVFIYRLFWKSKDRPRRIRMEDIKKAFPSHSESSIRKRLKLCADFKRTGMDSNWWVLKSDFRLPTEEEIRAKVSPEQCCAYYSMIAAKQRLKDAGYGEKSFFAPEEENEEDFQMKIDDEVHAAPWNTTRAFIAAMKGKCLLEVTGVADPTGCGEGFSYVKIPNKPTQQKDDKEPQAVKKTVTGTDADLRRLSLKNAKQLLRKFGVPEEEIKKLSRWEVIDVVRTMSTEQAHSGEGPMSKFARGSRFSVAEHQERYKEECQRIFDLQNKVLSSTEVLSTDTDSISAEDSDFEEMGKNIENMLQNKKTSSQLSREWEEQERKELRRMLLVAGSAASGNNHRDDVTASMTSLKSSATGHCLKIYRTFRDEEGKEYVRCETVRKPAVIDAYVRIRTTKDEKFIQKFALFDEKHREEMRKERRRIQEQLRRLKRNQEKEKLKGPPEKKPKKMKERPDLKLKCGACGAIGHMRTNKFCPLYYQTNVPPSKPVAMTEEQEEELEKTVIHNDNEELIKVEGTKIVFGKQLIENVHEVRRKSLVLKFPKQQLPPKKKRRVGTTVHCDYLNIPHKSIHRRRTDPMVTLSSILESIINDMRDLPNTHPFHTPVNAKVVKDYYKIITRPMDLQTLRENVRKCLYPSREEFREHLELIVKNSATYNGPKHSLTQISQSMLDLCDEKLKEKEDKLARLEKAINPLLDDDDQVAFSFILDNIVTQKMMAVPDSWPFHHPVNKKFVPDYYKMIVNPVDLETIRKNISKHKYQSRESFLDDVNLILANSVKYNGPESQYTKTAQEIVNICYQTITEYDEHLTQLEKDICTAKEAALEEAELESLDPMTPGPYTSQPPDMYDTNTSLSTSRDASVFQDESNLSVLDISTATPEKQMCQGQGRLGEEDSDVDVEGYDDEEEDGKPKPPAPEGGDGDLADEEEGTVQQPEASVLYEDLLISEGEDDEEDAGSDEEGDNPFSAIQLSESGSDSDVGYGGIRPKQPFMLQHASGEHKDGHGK
Chain of RAC-alpha serine/threonine-protein kinase (Homo sapiens) (P31749 whole entry): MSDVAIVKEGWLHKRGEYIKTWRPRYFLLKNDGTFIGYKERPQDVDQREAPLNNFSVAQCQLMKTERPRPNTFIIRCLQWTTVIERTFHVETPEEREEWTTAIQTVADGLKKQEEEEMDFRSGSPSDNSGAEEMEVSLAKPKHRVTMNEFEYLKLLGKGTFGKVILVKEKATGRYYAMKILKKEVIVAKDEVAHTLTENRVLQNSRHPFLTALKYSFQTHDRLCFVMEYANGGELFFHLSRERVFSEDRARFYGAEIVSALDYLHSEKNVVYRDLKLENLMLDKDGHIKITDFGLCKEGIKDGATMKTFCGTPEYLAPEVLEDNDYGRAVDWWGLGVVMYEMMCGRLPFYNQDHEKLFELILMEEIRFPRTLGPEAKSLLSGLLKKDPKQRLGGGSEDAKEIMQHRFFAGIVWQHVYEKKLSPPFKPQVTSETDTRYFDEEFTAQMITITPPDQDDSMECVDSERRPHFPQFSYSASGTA

- inhibition [1]: 0%
- inhibition [2]: 6%
- inhibition [3]: 2%
- inhibition [4]: 0%
- inhibition [5]: 1%
- fold change (FC) [6]: 0
Structure (SMILES): CNC(=O)c1ccccc1Oc1nc(Nc2cc(OC)c(OC)c(OC)c2)ncc1Br

- inhibition [7]: 73%
- fold change (FC) [8]: 0
- fold change (FC) [9]: 0.14
- fold change (FC) [10]: 0.49
- fold change (FC) [11]: 0.07
Structure (SMILES): CC(C)[C@H](NC(=O)c1cc(-c2cnn3cc(-c4ccc(OCCN5CCCCC5)cc4)cnc23)cs1)C(F)(F)F

- fold change (FC) [12]: 0
- fold change (FC) [13]: 0
Structure (SMILES): O=C(N[C@@H](C1CC1)C(F)(F)F)c1cc(-c2cnn3cc(-c4ccc(F)cc4)cnc23)cs1
